According to ChEMBL document CHEMBL1152865, “Synthesis and antimycobacterial activities of novel 6-nitroquinolone-3-carboxylic acids” (Eur J Med Chem, 2009):
≈ marks a conversion by molar mass, not a printed value.

test system: Mycobacterium tuberculosis; assay: Antibacterial activity against Mycobacterium tuberculosis H37Rv by agar dilution method; format: functional; conditions: not given
Method in brief: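 Agar dilution in Middlebrook 7H11 agar supplemented with OADC, following an approach similar to NCCLS guidance. MIC determined in duplicate.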

SMILES | MIC [µM]
Cc1onc(-c2c(F)cccc2F)c1C(=O)N1CCN(c2cc3c(cc2[N+](=O)[O-])c(=O)c(C(=O)O)cn3C2CC2)CC1 | 2.69 (≈ 1.56 µg/mL)
O=C(O)c1cn(-c2ccc(F)cc2)c2cc(N3CCN(C(c4ccccc4)c4ccc(Cl)cc4)CC3)c([N+](=O)[O-])cc2c1=O (stereo not given) | 10.2 (≈ 6.25 µg/mL)
Cc1onc(-c2c(F)cccc2F)c1C(=O)N1CCN(c2cc3c(cc2[N+](=O)[O-])c(=O)c(C(=O)O)cn3-c2ccc(F)cc2)CC1 | 4.94 (≈ 3.13 µg/mL)
O=C(O)c1cn(-c2ccc(F)cc2)c2cc(N3CCC(N4CCCCC4)CC3)c([N+](=O)[O-])cc2c1=O | 6.33 (≈ 3.13 µg/mL)
CN1CCN(c2cc3c(cc2[N+](=O)[O-])c(=O)c(C(=O)O)cn3-c2ccc(F)cc2)CC1c1ccccc1 (stereo not given) | 6.23 (≈ 3.13 µg/mL)
O=C(O)c1cn(-c2ccc(F)cc2)c2cc(N3CCSCC3)c([N+](=O)[O-])cc2c1=O | 14.6 (≈ 6.25 µg/mL)
CC(C)(C)n1cc(C(=O)O)c(=O)c2cc([N+](=O)[O-])c(N3CCSCC3)cc21 | 7.99 (≈ 3.13 µg/mL)
O=C(O)c1cn2c(n1)CN(c1cc3c(cc1[N+](=O)[O-])c(=O)c(C(=O)O)cn3C1CC1)CC2 | 1.78 (≈ 0.782 µg/mL)
CC(C)(C)n1cc(C(=O)O)c(=O)c2cc([N+](=O)[O-])c(N3CCn4cc(C(=O)O)nc4C3)cc21 | 6.87 (≈ 3.13 µg/mL)
CC(C)(C)NC(=O)C1c2ccccc2CCN1c1cc2c(cc1[N+](=O)[O-])c(=O)c(C(=O)O)cn2C(C)(C)C (stereo not given) | 12 (≈ 6.25 µg/mL)
CC1CN(c2cc3c(cc2[N+](=O)[O-])c(=O)c(C(=O)O)cn3C2CC2)CC(C)O1 (stereo not given) | 2.01 (≈ 0.779 µg/mL)
O=C(O)c1cn(-c2ccc(F)cc2)c2cc(N3CCN(Cc4ccc5c(c4)OCO5)CC3)c([N+](=O)[O-])cc2c1=O | 2.85 (≈ 1.56 µg/mL)

test system: Mycolicibacterium smegmatis; assay: Antibacterial activity against Mycobacterium smegmatis ATCC 14468 by agar dilution method; format: functional; conditions: not given
Method in brief: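 Agar dilution on Middlebrook 7H11 agar with OADC supplement, following an NCCLS-type procedure; MIC read in duplicate.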

SMILES | MIC [µM]
Cc1onc(-c2c(F)cccc2F)c1C(=O)N1CCN(c2cc3c(cc2[N+](=O)[O-])c(=O)c(C(=O)O)cn3C2CC2)CC1 | 10.8 (≈ 6.25 µg/mL)
O=C(O)c1cn(-c2ccc(F)cc2)c2cc(N3CCN(C(c4ccccc4)c4ccc(Cl)cc4)CC3)c([N+](=O)[O-])cc2c1=O (stereo not given) | 40.8 (≈ 25 µg/mL)
Cc1onc(-c2c(F)cccc2F)c1C(=O)N1CCN(c2cc3c(cc2[N+](=O)[O-])c(=O)c(C(=O)O)cn3-c2ccc(F)cc2)CC1 | 19.7 (≈ 12.5 µg/mL)
O=C(O)c1cn(-c2ccc(F)cc2)c2cc(N3CCC(N4CCCCC4)CC3)c([N+](=O)[O-])cc2c1=O | 25.3 (≈ 12.5 µg/mL)
CN1CCN(c2cc3c(cc2[N+](=O)[O-])c(=O)c(C(=O)O)cn3-c2ccc(F)cc2)CC1c1ccccc1 (stereo not given) | 24.9 (≈ 12.5 µg/mL)
O=C(O)c1cn(-c2ccc(F)cc2)c2cc(N3CCSCC3)c([N+](=O)[O-])cc2c1=O | 29.1 (≈ 12.5 µg/mL)
CC(C)(C)n1cc(C(=O)O)c(=O)c2cc([N+](=O)[O-])c(N3CCSCC3)cc21 | 31.9 (≈ 12.5 µg/mL)
O=C(O)c1cn2c(n1)CN(c1cc3c(cc1[N+](=O)[O-])c(=O)c(C(=O)O)cn3C1CC1)CC2 | 7.12 (≈ 3.13 µg/mL)
CC(C)(C)n1cc(C(=O)O)c(=O)c2cc([N+](=O)[O-])c(N3CCn4cc(C(=O)O)nc4C3)cc21 | 54.9 (≈ 25 µg/mL)
CC(C)(C)NC(=O)C1c2ccccc2CCN1c1cc2c(cc1[N+](=O)[O-])c(=O)c(C(=O)O)cn2C(C)(C)C (stereo not given) | 24 (≈ 12.5 µg/mL)
CC1CN(c2cc3c(cc2[N+](=O)[O-])c(=O)c(C(=O)O)cn3C2CC2)CC(C)O1 (stereo not given) | 8.08 (≈ 3.13 µg/mL)
O=C(O)c1cn(-c2ccc(F)cc2)c2cc(N3CCN(Cc4ccc5c(c4)OCO5)CC3)c([N+](=O)[O-])cc2c1=O | 22.9 (≈ 12.5 µg/mL)

test system: not listed separately; assay: Cytotoxicity against african green monkey Vero cells after 72 hrs by MTT assay; format: cell-based; conditions: chlorocebus sabaeus
Method in brief: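 Cells exposed to compound for 72 h; viability from cellular MTT conversion to formazan; CC50 derived.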

SMILES | CC50 at 72 h [µM]
O=C(O)c1cn2c(n1)CN(c1cc3c(cc1[N+](=O)[O-])c(=O)c(C(=O)O)cn3C1CC1)CC2 | 142
